Active and inactive are the calls of the source. The calls are words filed in the database; no cut-off is given here.
Legend:
Eimeria acervulina = test: Anticoccidial activity in chicken against Eimeria acervulina.; assay type: functional; set-up: Reduction: concentration or dose not given beside the values
How it was run: (§1)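 3-Day-old chicks infected separately with E. tenella or E. acervulina; test compound given mixed in the feed at the stated rates. Activity was scored as percent suppression of oocyst production versus infected, unmedicated controls. Toxicity was judged from average weight gain relative to uninfected controls.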

Eimeria tenella = test: Anticoccidial activity in chicken against E. tenella; assay type: functional; set-up: Reduction: concentration or dose not given beside the values; how it was run: as §1
Gallus gallus [1] = species on record: Gallus gallus; test: The compound was tested for anti-coccidial activity in chicken against E. acervulina (DP-761) measured at dose 33(ppm in diet); assay type: functional
Gallus gallus [2] = species on record: Gallus gallus; test: The compound was tested for anti-coccidial activity in chicken against E. tenella(DP-761) measured at dose 33(ppm in diet); assay type: functional
Gallus gallus [3] = species on record: Gallus gallus; test: The compound was tested for anti-coccidial activity in chicken against E. praecox(DP-785) measured at dose 33(ppm in diet); assay type: functional
Gallus gallus [4] = species on record: Gallus gallus; test: The compound was tested for anti-coccidial activity in chicken against E. hagani(DP-786) measured at dose 33(ppm in diet); assay type: functional
Gallus gallus [5] = species on record: Gallus gallus; test: The compound was tested for anti-coccidial activity in chicken against E. brunetti (FS-103) measured at dose 33(ppm in diet); assay type: functional
Gallus gallus [6] = species on record: Gallus gallus; test: The compound was tested for anti-coccidial activity in chicken against E. mitis(LS-84) measured at dose 33(ppm in diet); assay type: functional
Gallus gallus [7] = species on record: Gallus gallus; test: The compound was tested for anti-coccidial activity in chicken against E. maxima(DP-776) measured at dose 33(ppm in diet); assay type: functional
Gallus gallus [8] = species on record: Gallus gallus; test: The compound was tested for anti-coccidial activity in chicken against E. hagani(DP-786) measured at dose 125(ppm in diet); assay type: functional
Gallus gallus [9] = species on record: Gallus gallus; test: The compound was tested for anti-coccidial activity in chicken against E. tenella(DP-761) measured at dose 125(ppm in diet); assay type: functional
Gallus gallus [10] = species on record: Gallus gallus; test: The compound was tested for anti-coccidial activity in chicken against E. praecox(DP-785) measured at dose 125(ppm in diet); assay type: functional
Gallus gallus [11] = species on record: Gallus gallus; test: The compound was tested for anti-coccidial activity in chicken against E. acervulina (DP-761) measured at dose 125(ppm in diet); assay type: functional
Gallus gallus [12] = species on record: Gallus gallus; test: The compound was tested for anti-coccidial activity in chicken against E. brunetti (FS-103) measured at dose 125(ppm in diet); assay type: functional
Gallus gallus [13] = species on record: Gallus gallus; test: The compound was tested for anti-coccidial activity in chicken against E. mitis(LS-84) measured at dose 125(ppm in diet); assay type: functional
Gallus gallus [14] = species on record: Gallus gallus; test: The compound was tested for anti-coccidial activity in chicken against E. maxima(DP-776) measured at dose 125(ppm in diet); assay type: functional
Gallus gallus [15] = species on record: Gallus gallus; test: The compound was tested for anti-coccidial activity in chicken against Eimeria maxima (DP-776) measured at dose 60 (ppm in diet); assay type: functional
Gallus gallus [16] = species on record: Gallus gallus; test: The compound was tested for anti-coccidial activity in chicken against Eimeria brunetti (FS-103) measured at dose 60 (ppm in diet); assay type: functional
Gallus gallus [17] = species on record: Gallus gallus; test: The compound was tested for anti-coccidial activity in chicken against Eimeria praecox (DP-785) measured at dose 60 (ppm in diet); assay type: functional
Gallus gallus [18] = species on record: Gallus gallus; test: The compound was tested for anti-coccidial activity in chicken against Eimeria mitis (LS-84) measured at dose 60 (ppm in diet); assay type: functional
Gallus gallus [19] = species on record: Gallus gallus; test: The compound was tested for anti-coccidial activity in chicken against Eimeria hagani (DP-786) measured at dose 60 (ppm in diet); assay type: functional
Gallus gallus [20] = species on record: Gallus gallus; test: The compound was tested for anti-coccidial activity in chicken against E. acervulina; Inactive; assay type: functional, organism-based; how it was run: as §1
Gallus gallus [21] = species on record: Gallus gallus; test: The compound was tested for anti-coccidial activity in chicken against Eimeria tenella (DP-761) measured at dose 100 (ppm in diet); assay type: functional
How it was run: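 Test article mixed into the feed at the stated rates and given to 3-day-old chicks infected with […]. Each Eimeria species was inoculated separately. Activity was scored as percent suppression of oocyst output relative to infected, unmedicated controls. Toxicity was judged from average weight gain relative to uninfected controls.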

Gallus gallus [22] = species on record: Gallus gallus; test: The compound was tested for anti-coccidial activity in chicken against Eimeria acervulina (DP-761) measured at dose 100 (ppm in diet); assay type: functional
Gallus gallus [23] = species on record: Gallus gallus; test: The compound was tested for anti-coccidial activity in chicken against Eimeria brunetti (FS-103) measured at dose 100 (ppm in diet); assay type: functional
Gallus gallus [24] = species on record: Gallus gallus; test: The compound was tested for anti-coccidial activity in chicken against Eimeria praecox (DP-785) measured at dose 100 (ppm in diet); assay type: functional
Gallus gallus [25] = species on record: Gallus gallus; test: The compound was tested for anti-coccidial activity in chicken against Eimeria mitis (LS-84) measured at dose 100 (ppm in diet); assay type: functional
Gallus gallus [26] = species on record: Gallus gallus; test: The compound was tested for anti-coccidial activity in chicken against Eimeria hagani (DP-786) measured at dose 100 (ppm in diet); assay type: functional
Gallus gallus [27] = species on record: Gallus gallus; test: The compound was tested for anti-coccidial activity in chicken against Eimeria maxima (DP-776) measured at dose 100 (ppm in diet); assay type: functional

NC(=O)c1nnn(Cc2cccc(C(=O)c3ccc(Cl)cc3)c2)c1N
Reduction (Eimeria acervulina): 90%
MED (Eimeria tenella): > 500 ppm

N#Cc1ccc(C(=O)c2c(Cl)cc(Cn3nnc(C(N)=O)c3N)cc2Cl)cc1
Reduction (Eimeria acervulina): 90%
Reduction (Eimeria tenella): 90%

NC(=O)c1nnn(Cc2ccc(C(=O)c3ccc(Cl)cc3)c(Cl)c2)c1N
Reduction (Eimeria acervulina): 90%
MED (Eimeria tenella): > 500 ppm

N=C(N/N=C/c1ccc(Cl)cc1)N/N=C/c1ccc(Cl)cc1 [ROBENIDINE]
Reduction (Gallus gallus [1]): 99.9%
Reduction (Gallus gallus [2]): 0%
Reduction (Eimeria acervulina): 80%
Reduction (Gallus gallus [3]): 54%
Reduction (Gallus gallus [4]): 0%
Reduction (Gallus gallus [5]): 100%
Reduction (Eimeria tenella): 80%
Reduction (Gallus gallus [6]): 100%
Reduction (Gallus gallus [7]): 21%

CCCc1ncc(C[n+]2ccccc2C)c(N)n1.Cl.[Cl-] [AMPROLIUM]
Reduction (Gallus gallus [8]): 0%
Reduction (Gallus gallus [9]): 100%
Reduction (Eimeria acervulina): 80%
Reduction (Gallus gallus [10]): 18%
Reduction (Gallus gallus [11]): 7%
Reduction (Gallus gallus [12]): 79%
Reduction (Eimeria tenella): 80%
Reduction (Gallus gallus [13]): 36%
Reduction (Gallus gallus [14]): 0%

NC(=O)c1nnn(Cc2ccc(C(=O)c3ccc(Cl)cc3Cl)c(Cl)c2)c1N
MED (Eimeria acervulina): > 250 ppm
Reduction (Eimeria tenella): 90%

NC(=O)c1nnn(Cc2ccc(Cl)c(C(=O)c3ccc(Cl)cc3)c2)c1N
Reduction (Eimeria acervulina): 90%
Reduction (Eimeria tenella): 90%

NC(=O)c1nnn(Cc2cc(Cl)c(C(=O)c3ccc(Cl)c(Cl)c3)c(Cl)c2)c1N
Reduction (Eimeria acervulina): 90%
Reduction (Eimeria tenella): 90%

NC(=O)c1nnn(Cc2cc(Cl)c(C(=O)c3ccccc3)c(Cl)c2)c1N
Reduction (Eimeria acervulina): 90%
Reduction (Eimeria tenella): 90%

NC(=O)c1nnn(Cc2cc(Cl)c(C(=O)c3ccc(Cl)cc3)c(Br)c2)c1N
Reduction (Eimeria acervulina): 90%
Reduction (Eimeria tenella): 90%

CC[C@@H](C(=O)[C@@H](C)[C@@H](O)[C@H](C)[C@@H]1O[C@@H]([C@@H](CC)C(=O)O)CC[C@@H]1C)[C@H]1O[C@]2(C=C[C@@H](O)[C@]3(CC[C@@](C)([C@H]4CC[C@](O)(CC)[C@H](C)O4)O3)O2)[C@H](C)C[C@@H]1C [SALINOMYCIN]
Reduction (Gallus gallus [15]): 0%
Reduction (Gallus gallus [16]): 74%
Reduction (Gallus gallus [17]): 62%
Reduction (Gallus gallus [18]): 91%
Reduction (Gallus gallus [19]): 0%
Reduction (Eimeria tenella): 85%

NC(=O)c1nnn(Cc2ccc(Cl)c(Cl)c2)c1N
Reduction (Eimeria acervulina): 80%
Reduction (Eimeria tenella): 80%

NC(=O)c1nnn(Cc2cc(Cl)c(C(=O)c3ccc(F)cc3)c(Cl)c2)c1N
Reduction (Eimeria acervulina): 90%
Reduction (Eimeria tenella): 90%

NC(=O)c1nnn(Cc2cc(Cl)c(C(=O)c3ccc(C(Cl)=C(Cl)Cl)cc3)c(Cl)c2)c1N
Reduction (Eimeria acervulina): 90%
Reduction (Eimeria tenella): 80%

NC(=O)c1nnn(Cc2cc(Cl)c(C(=O)c3ccc(I)cc3)c(Cl)c2)c1N
Reduction (Eimeria acervulina): 90%
Reduction (Eimeria tenella): >99%

NC(=O)c1nnn(Cc2ccc(C(=O)c3c(Cl)cc(Cl)cc3Cl)cc2)c1N
Reduction (Eimeria acervulina): 90%
MED (Eimeria tenella): > 250 ppm

NC(=O)c1nnn(Cc2ccccc2)c1N
Reduction (Gallus gallus [20]): inactive

NC(=O)c1ncn(Cc2ccc(Cl)c(Cl)c2)c1N
Reduction (Eimeria acervulina): >99%
Reduction (Eimeria tenella): >99%

NC(=O)c1nnn(Cc2ccc(Cl)cc2)c1N
Reduction (Eimeria acervulina): 80%
MED (Eimeria tenella): > 1000 ppm

NC(=O)c1nnn(Cc2cc(Cl)c(C(=O)c3cc(Cl)cc(Cl)c3)c(Cl)c2)c1N
Reduction (Eimeria acervulina): > 99%
Reduction (Eimeria tenella): > 99%

Cc1cc(C)nc(O)n1.O=C(Nc1ccc([N+](=O)[O-])cc1)Nc1ccc([N+](=O)[O-])cc1 [NICARBAZIN]
Reduction (Gallus gallus [8]): 0%
Reduction (Gallus gallus [9]): 100%
Reduction (Eimeria acervulina): 80%
Reduction (Gallus gallus [10]): 34%
Reduction (Gallus gallus [11]): 0%
Reduction (Gallus gallus [12]): 100%
Reduction (Eimeria tenella): 80%
Reduction (Gallus gallus [13]): 100%
Reduction (Gallus gallus [14]): 21%

NC(=O)c1nnn(Cc2ccc(C(=O)c3c(Cl)cccc3Cl)cc2)c1N
MED (Eimeria acervulina): > 250 ppm
MED (Eimeria tenella): > 250 ppm

NC(=O)c1nnn(Cc2cc(Cl)cc(Cl)c2)c1N
MED (Eimeria acervulina): > 125 ppm
MED (Eimeria tenella): > 125 ppm

NC(=O)c1nnn(Cc2cc(F)c(C(=O)c3ccc(Cl)cc3)c(Cl)c2)c1N
Reduction (Eimeria acervulina): 90%
Reduction (Eimeria tenella): 90%

COC(=O)c1ccc(C(=O)c2c(Cl)cc(Cn3nnc(C(N)=O)c3N)cc2Cl)cc1
MED (Eimeria acervulina): > 250 ppm
MED (Eimeria tenella): > 250 ppm

NC(=O)c1nnn(Cc2cc(Cl)c(C(=O)c3ccc(Br)cc3)c(Cl)c2)c1N
Reduction (Eimeria acervulina): 80%
Reduction (Eimeria tenella): 90%

CC[C@@H](C(=O)[C@@H](C)[C@@H](O)[C@H](C)CCc1ccc(C)c(O)c1C(=O)O)[C@H]1O[C@](CC)([C@H]2CC[C@](O)(CC)[C@H](C)O2)C[C@@H]1C [LASALOCID]
Reduction (Gallus gallus [21]): 100%
Reduction (Gallus gallus [22]): 16%
Reduction (Eimeria acervulina): 80%
Reduction (Gallus gallus [23]): 100%
Reduction (Eimeria tenella): 80%
Reduction (Gallus gallus [24]): 34%
Reduction (Gallus gallus [25]): 100%
Reduction (Gallus gallus [26]): 74%
Reduction (Gallus gallus [27]): 100%

NC(=O)c1nnn(Cc2ccc(C(=O)c3ccc(Cl)cc3)cc2)c1N
Minimum active dose (Eimeria acervulina): > 500 ppm
MED (Eimeria tenella): > 500 ppm

Nc1ncnc2c1ncn2Cc1c(F)cccc1Cl [ARPRINOCID]
Reduction (Eimeria acervulina): 80%
Reduction (Eimeria tenella): 80%
